pIC50, pKi: −log10 of the molar value.
What was measured:
[1] = Binding affinity towards norepinephrine transporter determined using [3H]nisoxetine as radioligand
How it was run: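 Competition binding at the norepinephrine transporter against [³H]nisoxetine, present at 1.0 nM final concentration.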

[2] = Binding affinity of compound towards dopamine transporter determined using [3H]WIN-35 428 as radioligand
How it was run: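 Competition binding at the dopamine transporter; displacement of [³H]WIN 35,428 at 0.5 nM final concentration.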

[3] = Binding affinity towards serotonin transporter determined using [3H]paroxetine as radioligand
How it was run: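 Serotonin transporter affinity from competition binding versus [³H]paroxetine at a final concentration of 0.2 nM.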

SMILES	pKi [1]	pIC50 [2]	pKi [3]
COC(=O)C1C2CC[C@H](C[C@@H]1c1ccc(I)c(Cl)c1)N2C (stereo partly specified)	8.90	9.59	8.98
COC(=O)C1C2CC[C@H](C[C@@H]1c1ccc(I)c(Br)c1)N2C (stereo partly specified)	8.71	9.70	9.24
COC(=O)C1C2CC[C@H](C[C@@H]1c1ccc(Cl)c(C)c1)N2C (stereo partly specified)	7.44	9.09	7.98
COC(=O)C1C(c2ccc(I)c(I)c2)CC2CCC1N2C (stereo unspecified)	7.39	9.01	8.70
COC(=O)C1C(c2ccc(Cl)c(I)c2)CC2CCC1N2C (stereo unspecified)	7.82	9.39	8.86
COC(=O)C1C(c2ccc(Br)c(Cl)c2)CC2CCC1N2C (stereo unspecified)	8.88	9.92	9.03
COC(=O)C1C(c2ccc(Cl)c(Cl)c2)CC2CCC1N2C (stereo unspecified)	7.74	9.10	8.50
COC(=O)C1C(c2ccc(Br)c(Br)c2)CC2CCC1N2C (stereo unspecified)	8.55	9.57	9.15
COC(=O)[C@@H]1C2CC[C@H](C[C@@H]1c1ccccc1)N2C	6.04	7.64	5.97
COC(=O)C1C(c2ccc(C)c(C)c2)CC2CCC1N2C (stereo unspecified)	6.97	9.37	8.01
COC(=O)C1C(c2ccc(Br)c(I)c2)CC2CCC1N2C (stereo unspecified)	7.98	9.68	8.94
COC(=O)C1C(c2ccc(Cl)c(Br)c2)CC2CCC1N2C (stereo unspecified)	8.14	9.38	9.11
